Source: ChEMBL document CHEMBL5321288, “Proteolytically Stable Diaza-Peptide Foldamers Mimic Helical Hot Spots of Protein-Protein Interactions and Act as Natural Chaperones” (J Med Chem, 2023)
Calls of active or inactive are those of the source. The calls are words filed in the database; no cut-off is given here. Starred links: 1 amine or outer side, 2 acyl side, 3 side chain; linkers in the order of their positions; H or OH if unused. Non-standard residues stand in square brackets, D forms with d. Residues, ends and D or L forms follow the SMILES beside them. *: point of attachment. X3 = C[C@H](O)CN(N[*:1])C(=O)NN(CCCCN)C(=O)[*:2]; X2 = CC(C)CN(NC(=O)N(C)N[*:1])C(=O)[*:2]; X1 = C[C@H](O)CN(N)C(=O)NN(CCCCN)C(=O)*

Key:
[1] = molecular target: Amyloid-beta precursor protein (Homo sapiens) (UniProt P05067); test: Inhibition of Amyloid beta (1 to 42) (unknown origin) aggregation assessed as reduction in experimental fluorescence platea at 10 to 1 ratio of compound to amyloid beta (1 to 42) incubated for 48 hrs fluorescence-detected ThT-binding assay; set-up: scale not given: the % may be the effect or the level left
Amyloid-beta precursor protein (Homo sapiens), sequence (P05067 whole entry): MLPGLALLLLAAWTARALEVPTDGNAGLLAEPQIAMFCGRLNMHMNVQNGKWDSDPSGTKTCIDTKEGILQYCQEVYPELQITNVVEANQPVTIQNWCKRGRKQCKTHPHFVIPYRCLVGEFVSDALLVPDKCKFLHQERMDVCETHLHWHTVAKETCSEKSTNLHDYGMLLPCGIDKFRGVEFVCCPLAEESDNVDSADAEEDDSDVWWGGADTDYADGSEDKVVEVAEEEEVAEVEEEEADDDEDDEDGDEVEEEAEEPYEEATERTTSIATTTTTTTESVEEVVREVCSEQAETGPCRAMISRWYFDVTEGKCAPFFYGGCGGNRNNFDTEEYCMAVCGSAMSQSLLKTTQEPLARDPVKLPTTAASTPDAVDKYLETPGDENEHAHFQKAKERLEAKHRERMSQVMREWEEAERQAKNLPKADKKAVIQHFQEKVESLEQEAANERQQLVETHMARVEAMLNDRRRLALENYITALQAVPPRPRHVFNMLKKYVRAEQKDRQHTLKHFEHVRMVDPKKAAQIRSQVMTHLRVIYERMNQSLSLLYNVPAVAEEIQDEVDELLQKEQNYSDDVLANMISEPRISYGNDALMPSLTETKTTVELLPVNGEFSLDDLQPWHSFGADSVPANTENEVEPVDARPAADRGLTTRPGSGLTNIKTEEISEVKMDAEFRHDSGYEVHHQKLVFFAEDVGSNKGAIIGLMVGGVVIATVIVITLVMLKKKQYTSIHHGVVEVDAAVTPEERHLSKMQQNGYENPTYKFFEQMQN

[2] = molecular target: Amyloid-beta precursor protein (Homo sapiens) (UniProt P05067); test: Inhibition of Amyloid beta (1 to 42) (unknown origin) aggregation assessed as extension of time of the half aggregation at 10 to 1 ratio of compound to amyloid beta (1 to 42) incubated for 48 hrs fluorescence-detected ThT-binding assay; set-up: scale not given: the % may be the effect or the level left
[3] = molecular target: T1, Islet amyloid polypeptide (Homo sapiens) (UniProt P10997); test: Inhibition of hIAPP aggregation assessed as ThT fluorescence intensity at 10 to 1 ratio of compound to hIAPP by ThT fluorescence spectroscopy
T1 sequence (whole entry): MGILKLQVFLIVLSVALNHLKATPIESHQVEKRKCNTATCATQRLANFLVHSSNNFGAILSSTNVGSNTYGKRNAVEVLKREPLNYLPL

[4] = Apparent permeability of the compound in apical to basolateral side in rat blood-brain barrier model at 10 uM; assay type: ADME, tissue-based; conditions: not told
Summary of the method: (§1)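 Rat in vitro BBB model; peptide applied at 5 or 10 μM, co-incubated with Lucifer yellow as integrity standard, solutions in low-binding tubes. Transport measured apical-to-basal and basal-to-apical, in triplicate. Apical and basal samples quantified by LC-MS/MS to give apparent permeability (Papp).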

Homo sapiens = species: Homo sapiens; test: Inhibition of Amyloid beta (1 to 28) (unknown origin) fibril formation assessed as ratio of alpha-helical to beta strand at 125 uM measured upto 5 hrs by CD spectra analysis (reference value: 0.39)
Summary of the method: (§2)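 CD at 25 °C, 195–250 nm, 0.1 cm cell, 50 nm/min, 0.1 nm resolution, five scans averaged. Aβ1-42 or Aβ1-28 at 25 μM with inhibitor at 125 μM, spectra taken at time points up to 5 h. Buffer or inhibitor spectrum subtracted, then smoothing. Secondary structure from 200–250 nm by BeStSel deconvolution.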

[5] = molecular target: Amyloid-beta precursor protein (Homo sapiens) (UniProt P05067); test: Inhibition of Amyloid beta (1 to 42) (unknown origin) fibril formation assessed as decrease in factor of rate constants of secondary nucleation(k2)/elongation(K+) at 1 to 1 ratio of compound to amyloid beta (1 to 42) incubated for 48 hrs ThT assay
[6] = Apparent permeability of the compound in apical to basolateral side in rat blood-brain barrier model at 5 uM; assay type: ADME, tissue-based; conditions: not told; summary of the method: as §1
[7] = molecular target: Amyloid-beta precursor protein (Homo sapiens) (UniProt P05067); test: Inhibition of Amyloid beta (1 to 42) (unknown origin) fibril formation assessed as decrease in parallel beta sheet content at 125 uM measured upto 5 hrs by CD analysis; summary of the method: as §2
[8] = Plasma stability in human plasma assessed as degraded peptide at 1 uM measured after 2 hrs by UPLC-MS/MS analysis; assay type: ADME, cell-free
Summary of the method: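 Compound at 1 μM in human plasma at 37 °C, duplicate. Sampled at 0, 15, 30, 45, 60 and 120 min. Analysed by reversed-phase UPLC, C18 at 40 °C, 4 min gradient of 0.1% formic acid in water/acetonitrile.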

[9] = Cytotoxicity against rat brain endothelial cells assessed as viability at 1 to 100 ug/ml measured after 1 hr by MTT assay; assay type: toxicity, cell-based; conditions: endothelial cell, dose 1-100 µg/ml
[10] = molecular target: Amyloid-beta precursor protein (Homo sapiens) (UniProt P05067); test: Inhibition of Amyloid beta (1 to 42) (unknown origin) fibril formation assessed as decrease in factor of rate constants of secondary nucleation(k2)/elongation(K+) at 10 to 1 ratio of compound to amyloid beta (1 to 42) incubated for 48 hrs ThT assay

Compound	Activity [1]	Activity [2]	inhibition [3]	also measured
CC(=O)NN(C[C@H](C)O)C(=O)NN(CCCCN)C(=O)N[C@@H](CO)C(=O)NN(Cc1ccc(O)cc1)C(=O)NN(CCc1c[nH]c2ccccc12)C(=O)N[C@@H](CCCCN)C(=O)N[C@@H](C)C(=O)N[C@@H](CC(C)C)C(=O)NCC(N)=O	62%	72%	–	–
CC(=O)N[C@H](C(=O)N[C@@H](CCCCN)C(=O)N[C@@H](CO)C(=O)NN(Cc1ccc(O)cc1)C(=O)NN(CCc1c[nH]c2ccccc12)C(=O)N[C@@H](CCCCN)C(=O)NN(C)C(=O)NN(CC(C)C)C(=O)NCC(N)=O)[C@@H](C)O	55%	34%	–	–
CC(=O)N[C@H](C(=O)N[C@@H](CCCCN)C(=O)N[C@@H](CO)C(=O)NN(Cc1ccc(O)cc1)C(=O)NN(CCc1c[nH]c2ccccc12)C(=O)N[C@@H](CCCCN)C(=O)N[C@@H](C)C(=O)N[C@@H](CC(C)C)C(=O)NCC(N)=O)[C@@H](C)O	56%	102%	–	–
CC(=O)NN(C[C@H](C)O)C(=O)NN(CCCCN)C(=O)N[C@@H](CO)C(=O)N[C@@H](Cc1ccc(O)cc1)C(=O)N[C@@H](Cc1c[nH]c2ccccc12)C(=O)N[C@@H](CCCCN)C(=O)N[C@@H](C)C(=O)N[C@@H](CC(C)C)C(=O)NCC(N)=O (Ac-[X3]SYWKALG-NH2)	36%	107%	–	–
CC(=O)NN(C[C@H](C)O)C(=O)NN(CCCCN)C(=O)N[C@@H](CO)C(=O)N[C@@H](Cc1ccc(O)cc1)C(=O)N[C@@H](Cc1c[nH]c2ccccc12)C(=O)N[C@@H](CCCCN)C(=O)NN(C)C(=O)NN(CC(C)C)C(=O)NCC(N)=O (Ac-[X3]SYWK[X2]G-NH2)	41%	30%	inactive	–
H-TKSYWKALG-NH2	59%	209%	inactive	Ratio (Homo sapiens): 0.66; inhibition [5]: inactive; inhibition [7]: Active; metabolised at 2 h, 1 µM [8]: 99%; Ratio [10]: 100

More lines, main results first:

Activity [1]	Activity [2]	inhibition [3]	Compound	also measured
41%	42%	–	CC(=O)NN(C[C@H](C)O)C(=O)NN(CCCCN)C(=O)N[C@@H](CO)C(=O)NN(Cc1ccc(O)cc1)C(=O)NN(CCc1c[nH]c2ccccc12)C(=O)N[C@@H](CCCCN)C(=O)NN(C)C(=O)NN(CC(C)C)C(=O)NCC(N)=O	–
30%	59%	–	CC(=O)N[C@H](C(=O)N[C@@H](CCCCN)C(=O)N[C@@H](CO)C(=O)N[C@@H](Cc1ccc(O)cc1)C(=O)N[C@@H](Cc1c[nH]c2ccccc12)C(=O)N[C@@H](CCCCN)C(=O)NN(C)C(=O)NN(CC(C)C)C(=O)NCC(N)=O)[C@@H](C)O (Ac-TKSYWK[X2]G-NH2)	–
60%	36%	–	CC(C)CN(NC(=O)N(C)NC(=O)[C@H](CCCCN)NC(=O)[C@H](Cc1c[nH]c2ccccc12)NC(=O)[C@H](Cc1ccc(O)cc1)NC(=O)[C@H](CO)NC(=O)[C@H](CCCCN)NC(=O)[C@@H](N)[C@@H](C)O)C(=O)NCC(N)=O (H-TKSYWK[X2]G-NH2)	–
54%	193%	inactive	CC(C)C[C@H](NC(=O)[C@H](C)NC(=O)[C@H](CCCCN)NC(=O)[C@H](Cc1c[nH]c2ccccc12)NC(=O)[C@H](Cc1ccc(O)cc1)NC(=O)[C@H](CO)NC(=O)N(CCCCN)NC(=O)N(N)C[C@H](C)O)C(=O)NCC(N)=O (X1-SYWKALG-NH2)	–
57%	254%	inactive	CC(C)CN(NC(=O)N(C)NC(=O)[C@H](CCCCN)NC(=O)[C@H](Cc1c[nH]c2ccccc12)NC(=O)[C@H](Cc1ccc(O)cc1)NC(=O)[C@H](CO)NC(=O)N(CCCCN)NC(=O)N(N)C[C@H](C)O)C(=O)NCC(N)=O (X1-SYWK[X2]G-NH2)	Papp A→B at 10 µM [4]: 0.677 ×10⁻⁶ cm/s; Ratio (Homo sapiens): 2.16; Ratio [5]: 10; Papp A→B at 5 µM [6]: 0.839 ×10⁻⁶ cm/s; inhibition [7]: Active; metabolised at 2 h, 1 µM [8]: 6%; Activity [9]: Non-Toxic; Ratio [10]: 1e+09
